Source: paper PMC4593655 (Bioorganic & medicinal chemistry, 2015)

Key:
[1] = tested on: NCI full panel of 60 cell lines; experiment: NCI 5-dose assay, full panel overview; assay type: cell-based, human; details: for CC50: Homo sapiens, 60 cell, read-out: pLC50 MG_MID (converted); for cytotoxicity in NCI screen: in words; for pTGI MG_MID: mean graph midpoint over all tested cell lines; for pTGI No. giving positive results: number of cell lines for which TGI ≤100 μM; for cellular lines with 50% growth inhibition at submicromolar concentrations: number of cell lines of those tested
In short: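 Five-dose NCI standard protocol screen of test compound against 60 human tumour lines from nine cancer types. pGI₅₀, pTGI and pLC₅₀ are −log molar concentrations giving 50% net growth inhibition, total growth inhibition and 50% net cell death. MG_MID is the arithmetic mean over all tested lines. Counts give the lines with each value ≤100 μM. Where an effect was not reached, the highest tested concentration was used.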

purified tubulin = experiment: Assembly of purified tubulin; assay type: biochemical; details: data not presented
tubulin = experiment: Inhibition of colchicine binding to tubulin; details: data not presented
K562 cells [2] = experiment: Annexin V-FITC/PI staining flow cytometry; assay type: cell-based, human; details: 10 μM, 24 h
In short: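 K562 cells were grown in RPMI 1640 with 5% FBS and antibiotics at 37 °C in 5% CO₂, then exposed to test compound for 24 h. Cells were harvested, centrifuged at 800 rpm for 10 min and washed in PBS. 10⁵ cells per sample were stained with annexin V-FITC plus PI for 15 min in the dark. Flow cytometry read FL1 (530 nm) and FL3 (>575 nm) over 10,000 events. Areas: C1 necrotic, C2 late apoptotic, C3 viable, C4 early apoptotic.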

K562 cells [3] = experiment: Cell morphology under light microscopy; assay type: cell-based, human; details: K562, 48 h, 10 and 25 μM
In short: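 K562 cells, cultured in medium with 5% FBS, 100 U/mL penicillin and 100 μg/mL streptomycin at 37 °C under 5% CO₂, were seeded at 8 × 10³/well and exposed to test compound for 48 h alongside untreated control. Morphology was then examined by light microscopy at 200× magnification.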

pro-caspase 6 = experiment: Western blotting analysis of pro-caspase 6; assay type: cell-based, human; details: K562, 10 μM, 48 h
In short: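 K562 cells were seeded at 1.5 × 10⁵/well and treated 48 h with 10 μM test compound. Lysate protein was measured by Lowry assay, run on SDS-PAGE and transferred to nitrocellulose. Pro-caspase 3 and 6 were detected with specific alkaline phosphatase-conjugated antibodies. Loading was checked by Ponceau red and β-actin immunoblot, and bands were quantified by densitometry. Blots are representative of at least three experiments.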

K562 cells [4] = experiment: Hoechst 33342 nuclear staining, fluorescence microscopy; assay type: cell-based, human; details: 10 μM, 48 h
In short: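 K562 cells were plated at 8 × 10³/well on poly-D-lysine-coated plates and left to adhere overnight. They were prestained with Hoechst 33342 in medium for 30 min, washed with PBS and resuspended in medium, then given test compound or vehicle for 48 h.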

Row | SMILES | CC50 [1] [µM] | cytotoxicity in NCI screen [1] | pTGI MG_MID [1] | pTGI No. giving positive results [1] | cellular lines with 50% growth inhibition at submicromolar concentrations [1] | effects on the assembly of purified tubulin (purified tubulin) | inhibition of colchicine binding to tubulin (tubulin) | necrotic cells (K562 cells [2]) | morphological changes (K562 cells [3]) | reduction in the level of pro-caspase 6 (pro-caspase 6) [%] | nuclear morphology typical of apoptosis (K562 cells [4])
1 | NC(=O)c1cc(Cl)ccc1NC(=O)COc1ccccc1 [Compound 17f, 5-Chloro-2-(2-phenoxyacetamido)benzamide] | > 100 | low cytotoxicity | 4.14 | 10 | 3 of 57 | negligible effects | negligible effects | – | – | – | –
2 | NC(=O)c1cc(I)ccc1NC(=O)COc1ccccc1 [Compound 17j, 5-Iodo-2-(2-phenoxyacetamido)benzamide] | > 89.1 | low cytotoxicity | 4.45 | 25 | 44 of 56 | negligible effects | negligible effects | no necrotic cells were detected | remarkable reduction in cell number and cell size | −20 | chromatin condensation and nuclear fragmentation
3 | COc1ccc(NC(=O)COc2ccccc2)c(C(N)=O)c1 [Compound 17r, 5-Methoxy-2-(2-phenoxyacetamido)benzamide] | > 97.7 | low cytotoxicity | 4.31 | 25 | 30 of 56 | negligible effects | negligible effects | – | – | – | –
4 | COc1cc(NC(=O)COc2ccccc2)c(C(N)=O)cc1OC [Compound 17u, 4,5-Dimethoxy-2-(2-phenoxyacetamido)benzamide] | > 93.3 | low cytotoxicity | 4.31 | 23 | 26 of 58 | negligible effects | negligible effects | – | remarkable reduction in cell number and cell size | −50 | chromatin condensation and nuclear fragmentation
